Results from ChEMBL document CHEMBL1138351, “Small, potent, and selective diaryl phosphonate inhibitors for urokinase-type plasminogen activator with in vivo antimetastatic properties” (J Med Chem, 2007).

What was measured:
[1] = Chemical stability assessed as half life of hydrolysis at pH 8.8; assay type: physicochemical; conditions: buffer
[2] = system: Rattus norvegicus; assay: Toxicity in Brown Norwegian rat bearing BN472 tumor assessed as increase in lung weight at 0.1 mg/kg, ip administered once daily after 4 days of tumor transplantation for 17 to 18 days relative to control; assay type: organism-based; design: dose 0.1 mg/kg, route intraperitoneal; conditions: in vivo
Method in brief: (§1)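 Orthotopic BN472 breast tumour model in rats. Daily i.p. dosing at 0.1 or 1 mg/kg started on day 4 and ran 17–18 days, with vehicle-only i.p. controls. Side effects were assessed from body weight and the weights of several organs, compared with controls.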

[3] = Chemical stability assessed as half life of hydrolysis at pH 7.4; assay type: physicochemical; conditions: buffer
[4] = system: Rattus norvegicus; assay: Toxicity in Brown Norwegian rat bearing BN472 tumor assessed as decrease in liver weight at 0.1 mg/kg, ip administered once daily after 4 days of tumor transplantation for 17 to 18 days relative to control; assay type: organism-based; design: dose 0.1 mg/kg, route intraperitoneal; scale not given: the % may be the effect or the level left; conditions: in vivo; method in brief: as §1
[5] = Antitumor activity against Brown Norwegian rat bearing BN472 tumor assessed as reduction of tumor weight at 1 mg/kg, ip administered once daily after 4 days of tumor transplantation for 17 to 18 days relative to control; assay type: functional; design: scale not given: the % may be the effect or the level left; conditions: route intraperitoneal
Method in brief: (§2)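 Rats bearing orthotopic BN472 breast tumours (grown three days) were dosed i.p. daily from day 4 for 17–18 days at 0.1 or 1 mg/kg. Vehicle-only i.p. controls were included. Tumour size and tumour weight were measured at the end of the treatment period and compared with controls.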

[6] = target: Prothrombin (Homo sapiens, UniProt P00734); assay: Inhibition of human thrombin
Method in brief: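 Human plasma thrombin was assayed at 37 °C in Tris pH 8.3. […] Initial rate was read at 405 nm, in duplicate. IC50 was obtained from a four-parameter logistic fit.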

[7] = system: Rattus norvegicus; assay: Toxicity in Brown Norwegian rat bearing BN472 tumor assessed as decrease in adrenal weight at 0.1 mg/kg, ip administered once daily after 4 days of tumor transplantation for 17 to 18 days relative to control; assay type: organism-based; design: dose 0.1 mg/kg, route intraperitoneal; scale not given: the % may be the effect or the level left; conditions: in vivo; method in brief: as §1
[8] = Antimetastatic activity against Brown Norwegian rat bearing BN472 tumor assessed as reduction of axillary lymph node weight at 0.1 mg/kg, ip administered once daily after 4 days of tumor transplantation for 17 to 18 days relative to control; assay type: functional; design: scale not given: the % may be the effect or the level left; conditions: route intraperitoneal
Method in brief: (§3)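 BN472 breast tumours implanted orthotopically in rats and left to grow three days. From day 4, compounds were given i.p. daily for 17–18 days at 0.1 or 1 mg/kg. Controls received vehicle i.p. only. Lung foci were counted and axillary lymph nodes weighed at the end of treatment. Groups were compared with control at an unadjusted significance level of P 0.05.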

[9] = system: Rattus norvegicus; assay: Toxicity in Brown Norwegian rat bearing BN472 tumor assessed as increase in uterus weight at 0.1 mg/kg, ip administered once daily after 4 days of tumor transplantation for 17 to 18 days relative to control; assay type: organism-based; design: dose 0.1 mg/kg, route intraperitoneal; conditions: in vivo; method in brief: as §1
[10] = Antimetastatic activity against Brown Norwegian rat bearing BN472 tumor assessed as reduction of interpectoral lymph node weight at 1 mg/kg, ip administered once daily after 4 days of tumor transplantation for 17 to 18 days relative to control; assay type: functional; design: scale not given: the % may be the effect or the level left; conditions: route intraperitoneal
[11] = Distribution coefficient, log D in octanol and phosphate buffer saline at pH 7.4; assay type: physicochemical; conditions: octanol/phosphate buffered saline
Method in brief: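 A 10 mM DMSO stock was added to a 1:1 octanol/PBS pH 7.4 mixture. Measured in duplicate.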

[12] = system: Rattus norvegicus; assay: Toxicity in Brown Norwegian rat bearing BN472 tumor assessed as increase in kidney weight at 1 mg/kg, ip administered once daily after 4 days of tumor transplantation for 17 to 18 days relative to control; assay type: organism-based; design: dose 1 mg/kg, route intraperitoneal; conditions: in vivo; method in brief: as §1
[13] = Antitumor activity aganist Brown Norwegian rat bearing BN472 tumor assessed as reduction of tumor weight at 0.1 mg/kg, ip administered once daily after 4 days of tumor transplantation for 17 to 18 days relative to control; assay type: functional; design: scale not given: the % may be the effect or the level left; conditions: route intraperitoneal; method in brief: as §2
[14] = system: Rattus norvegicus; assay: Toxicity in Brown Norwegian rat bearing BN472 tumor assessed as increase in uterus weight at 1 mg/kg, ip administered once daily after 4 days of tumor transplantation for 17 to 18 days relative to control; assay type: organism-based; design: dose 1 mg/kg, route intraperitoneal; conditions: in vivo; method in brief: as §1
[15] = target: Plasminogen (Mus musculus, UniProt P20918); assay: Inhibition of mouse plasmin
[16] = Antimetastatic activity against Brown Norwegian rat bearing BN472 tumor assessed as decrease in number of lung foci at 0.1 mg/kg, ip administered once daily after 4 days of tumor transplantation for 17 to 18 days relative to control; assay type: functional; design: scale not given: the % may be the effect or the level left; conditions: route intraperitoneal; method in brief: as §3
[17] = Antimetastatic activity against Brown Norwegian rat bearing BN472 tumor assessed as reduction of axillary lymph node weight at 1 mg/kg, ip administered once daily after 4 days of tumor transplantation for 17 to 18 days relative to control; assay type: functional; design: scale not given: the % may be the effect or the level left; conditions: route intraperitoneal; method in brief: as §3
[18] = Chemical stability assessed as half life of hydrolysis at pH 4; assay type: physicochemical; conditions: buffer
[19] = target: Plasminogen (Rattus norvegicus, UniProt Q01177); assay: Inhibition of rat plasmin
[20] = system: Rattus norvegicus; assay: Toxicity in Brown Norwegian rat bearing BN472 tumor assessed as effect on body weight at 0.1 mg/kg, ip administered once daily after 4 days of tumor transplantation for 17 to 18 days relative to control; assay type: organism-based; design: dose 0.1 mg/kg, route intraperitoneal; conditions: in vivo; method in brief: as §1
[21] = target: Urokinase-type plasminogen activator (Mus musculus, UniProt P06869); assay: Inhibition of mouse uPA
[22] = target: Prothrombin (Mus musculus, UniProt P19221); assay: Inhibition of mouse thrombin
[23] = Antitumor activity aganist Brown Norwegian rat bearing BN472 tumor assessed as reduction of tumor size at 0.1 mg/kg, ip administered once daily after 4 days of tumor transplantation for 17 to 18 days relative to control; assay type: functional; design: scale not given: the % may be the effect or the level left; conditions: route intraperitoneal; method in brief: as §2
[24] = target: Prothrombin (Rattus norvegicus, UniProt P18292); assay: Inhibition of rat thrombin
[25] = system: Rattus norvegicus; assay: Toxicity in Brown Norwegian rat bearing BN472 tumor assessed as decrease in liver weight at 1 mg/kg, ip administered once daily after 4 days of tumor transplantation for 17 to 18 days relative to control; assay type: organism-based; design: dose 1 mg/kg, route intraperitoneal; scale not given: the % may be the effect or the level left; conditions: in vivo; method in brief: as §1
[26] = Antimetastatic activity against Brown Norwegian rat bearing BN472 tumor assessed as decrease in number of lung foci at 1 mg/kg, ip administered once daily after 4 days of tumor transplantation for 17 to 18 days relative to control; assay type: functional; design: scale not given: the % may be the effect or the level left; conditions: route intraperitoneal; method in brief: as §3
[27] = system: Rattus norvegicus; assay: Toxicity in Brown Norwegian rat bearing BN472 tumor assessed as decrease in spleen weight at 0.1 mg/kg, ip administered once daily after 4 days of tumor transplantation for 17 to 18 days relative to control; assay type: organism-based; design: dose 0.1 mg/kg, route intraperitoneal; scale not given: the % may be the effect or the level left; conditions: in vivo; method in brief: as §1
[28] = target: Plasminogen (Homo sapiens, UniProt P00747); assay: Inhibition of human plasmin
Method in brief: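 Plasmin from human plasma at about 5 mU was preincubated with inhibitor (0–250 µM final) for 15 min at 37 °C. Substrate was S-2366 at 580 µM in Tris pH 7.4. Initial rate was read at 405 nm, in duplicate. IC50 came from a four-parameter logistic fit.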

[29] = Apparent solubility in phosphate buffered saline at pH 7.4 after 2 hrs; assay type: ADME
Method in brief: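 Compounds were serially diluted from 10 mM DMSO stock into PBS pH 7.4 (2% DMSO final), giving 1–200 µM final at eight concentrations, in duplicate. Incubation was 2 h at 37 °C. Solubility was taken as the onset of increased absorbance at 620 nm.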

[30] = Antimetastatic activity against Brown Norwegian rat bearing BN472 tumor assessed as reduction of interpectoral lymph node weight at 0.1 mg/kg, ip administered once daily after 4 days of tumor transplantation for 17 to 18 days relative to control; assay type: functional; design: scale not given: the % may be the effect or the level left; conditions: route intraperitoneal
[31] = target: Urokinase-type plasminogen activator (Rattus norvegicus, UniProt P29598); assay: Inhibition of rat uPA
[32] = system: Rattus norvegicus; assay: Toxicity in Brown Norwegian rat bearing BN472 tumor assessed as increase in kidney weight at 0.1 mg/kg, ip administered once daily after 4 days of tumor transplantation for 17 to 18 days relative to control; assay type: organism-based; design: dose 0.1 mg/kg, route intraperitoneal; conditions: in vivo; method in brief: as §1
[33] = target: Urokinase-type plasminogen activator (Homo sapiens, UniProt P00749)
[34] = Chemical stability assessed as half life of hydrolysis at pH 1; assay type: physicochemical; conditions: buffer
[35] = Stability in human plasma after 3 hrs; assay type: ADME, cell-free; conditions: read-out: Stability
Method in brief: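 Compound was added from 10 mM DMSO stock to human plasma at 200 µM final and shaken at 37 °C for up to 24 h. Aliquots were quenched in methanol and centrifuged. The supernatant was diluted with internal standard and analysed by LC/MS/MS in triplicate. Result is given as % parent compound remaining.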

[36] = system: Rattus norvegicus; assay: Toxicity in Brown Norwegian rat bearing BN472 tumor assessed as effect on body weight at 1 mg/kg, ip administered once daily after 4 days of tumor transplantation for 17 to 18 days relative to control; assay type: organism-based; design: dose 1 mg/kg, route intraperitoneal; conditions: in vivo; method in brief: as §1
[37] = Antitumor activity against Brown Norwegian rat bearing BN472 tumor assessed as reduction of tumor size at 1 mg/kg, ip administered once daily after 4 days of tumor transplantation for 17 to 18 days relative to control; assay type: functional; design: scale not given: the % may be the effect or the level left; conditions: route intraperitoneal; method in brief: as §2
[38] = system: Rattus norvegicus; assay: Toxicity in Brown Norwegian rat bearing BN472 tumor assessed as decrease in spleen weight at 1 mg/kg, ip administered once daily after 4 days of tumor transplantation for 17 to 18 days relative to control; assay type: organism-based; design: dose 1 mg/kg, route intraperitoneal; scale not given: the % may be the effect or the level left; conditions: in vivo; method in brief: as §1

Plasminogen (Rattus norvegicus, UniProt Q01177), sequence (Q01177 97-581 limits assumed): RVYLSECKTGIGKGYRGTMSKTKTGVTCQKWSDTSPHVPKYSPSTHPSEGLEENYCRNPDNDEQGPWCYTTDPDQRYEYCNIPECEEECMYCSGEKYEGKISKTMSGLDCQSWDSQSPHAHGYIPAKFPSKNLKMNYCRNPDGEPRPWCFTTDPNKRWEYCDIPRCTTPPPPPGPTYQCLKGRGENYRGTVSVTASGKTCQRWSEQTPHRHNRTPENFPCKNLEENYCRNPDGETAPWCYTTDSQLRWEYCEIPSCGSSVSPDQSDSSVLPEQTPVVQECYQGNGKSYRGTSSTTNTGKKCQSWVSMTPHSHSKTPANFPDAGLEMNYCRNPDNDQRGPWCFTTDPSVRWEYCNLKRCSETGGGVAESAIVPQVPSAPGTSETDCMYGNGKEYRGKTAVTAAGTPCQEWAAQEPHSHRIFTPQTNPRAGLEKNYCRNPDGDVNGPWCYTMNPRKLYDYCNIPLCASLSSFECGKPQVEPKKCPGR
Plasminogen (Rattus norvegicus, UniProt Q01177), sequence (Q01177 582-812 limits assumed): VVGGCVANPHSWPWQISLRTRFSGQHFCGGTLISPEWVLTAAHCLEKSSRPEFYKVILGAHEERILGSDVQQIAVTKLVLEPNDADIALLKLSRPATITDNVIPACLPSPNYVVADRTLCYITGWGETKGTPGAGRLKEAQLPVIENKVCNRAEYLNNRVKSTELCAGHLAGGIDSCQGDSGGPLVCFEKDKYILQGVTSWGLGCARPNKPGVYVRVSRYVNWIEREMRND
Urokinase-type plasminogen activator (Rattus norvegicus, UniProt P29598), sequence (P29598 20-177 limits assumed): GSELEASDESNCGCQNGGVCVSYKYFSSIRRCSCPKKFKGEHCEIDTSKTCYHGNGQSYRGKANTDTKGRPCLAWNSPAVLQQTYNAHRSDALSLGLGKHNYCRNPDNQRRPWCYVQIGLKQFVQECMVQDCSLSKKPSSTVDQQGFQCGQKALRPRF
Urokinase-type plasminogen activator (Rattus norvegicus, UniProt P29598), sequence (P29598 179-432 limits assumed): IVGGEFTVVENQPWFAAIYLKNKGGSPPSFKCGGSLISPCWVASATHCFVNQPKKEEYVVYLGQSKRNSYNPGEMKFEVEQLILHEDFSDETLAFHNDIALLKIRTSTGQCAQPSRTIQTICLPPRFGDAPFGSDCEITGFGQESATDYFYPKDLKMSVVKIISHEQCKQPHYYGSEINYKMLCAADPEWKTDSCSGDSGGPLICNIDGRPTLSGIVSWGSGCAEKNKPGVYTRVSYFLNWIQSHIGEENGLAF
Urokinase-type plasminogen activator (Mus musculus, UniProt P06869), sequence (P06869 21-178 limits assumed): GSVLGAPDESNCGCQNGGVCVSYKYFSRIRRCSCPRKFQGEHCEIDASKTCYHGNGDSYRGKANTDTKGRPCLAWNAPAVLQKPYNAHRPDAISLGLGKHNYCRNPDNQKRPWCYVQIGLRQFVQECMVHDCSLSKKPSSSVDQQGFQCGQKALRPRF
Urokinase-type plasminogen activator (Mus musculus, UniProt P06869), sequence (P06869 180-433 limits assumed): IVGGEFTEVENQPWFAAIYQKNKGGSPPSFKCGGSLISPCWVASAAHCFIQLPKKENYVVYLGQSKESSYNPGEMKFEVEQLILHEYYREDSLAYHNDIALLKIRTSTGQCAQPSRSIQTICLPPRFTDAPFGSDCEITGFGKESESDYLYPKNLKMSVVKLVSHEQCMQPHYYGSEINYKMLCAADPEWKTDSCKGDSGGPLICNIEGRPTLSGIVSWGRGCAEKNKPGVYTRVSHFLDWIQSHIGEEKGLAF
Plasminogen (Mus musculus, UniProt P20918), sequence (P20918 98-581 limits assumed): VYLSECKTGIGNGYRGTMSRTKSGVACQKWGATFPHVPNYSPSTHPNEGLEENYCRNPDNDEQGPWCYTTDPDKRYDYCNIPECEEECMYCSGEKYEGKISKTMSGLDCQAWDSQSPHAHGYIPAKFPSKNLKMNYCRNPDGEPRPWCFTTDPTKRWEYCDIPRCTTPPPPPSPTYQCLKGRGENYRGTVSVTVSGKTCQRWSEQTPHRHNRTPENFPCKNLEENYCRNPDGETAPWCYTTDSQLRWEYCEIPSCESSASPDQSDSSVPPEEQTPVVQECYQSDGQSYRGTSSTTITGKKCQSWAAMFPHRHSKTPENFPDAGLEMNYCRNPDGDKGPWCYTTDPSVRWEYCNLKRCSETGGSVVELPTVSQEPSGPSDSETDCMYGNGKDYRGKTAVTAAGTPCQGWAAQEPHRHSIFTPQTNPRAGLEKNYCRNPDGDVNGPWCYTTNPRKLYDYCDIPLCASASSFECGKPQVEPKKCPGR
Plasminogen (Mus musculus, UniProt P20918), sequence (P20918 582-812 limits assumed): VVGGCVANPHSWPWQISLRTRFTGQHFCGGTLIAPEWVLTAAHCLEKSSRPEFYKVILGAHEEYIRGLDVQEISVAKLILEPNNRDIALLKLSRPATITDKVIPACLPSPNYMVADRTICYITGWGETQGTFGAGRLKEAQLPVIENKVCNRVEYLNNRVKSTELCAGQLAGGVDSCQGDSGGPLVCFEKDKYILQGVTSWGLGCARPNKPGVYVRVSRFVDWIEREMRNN
Plasminogen (Homo sapiens, UniProt P00747), sequence (P00747 97-580 limits assumed): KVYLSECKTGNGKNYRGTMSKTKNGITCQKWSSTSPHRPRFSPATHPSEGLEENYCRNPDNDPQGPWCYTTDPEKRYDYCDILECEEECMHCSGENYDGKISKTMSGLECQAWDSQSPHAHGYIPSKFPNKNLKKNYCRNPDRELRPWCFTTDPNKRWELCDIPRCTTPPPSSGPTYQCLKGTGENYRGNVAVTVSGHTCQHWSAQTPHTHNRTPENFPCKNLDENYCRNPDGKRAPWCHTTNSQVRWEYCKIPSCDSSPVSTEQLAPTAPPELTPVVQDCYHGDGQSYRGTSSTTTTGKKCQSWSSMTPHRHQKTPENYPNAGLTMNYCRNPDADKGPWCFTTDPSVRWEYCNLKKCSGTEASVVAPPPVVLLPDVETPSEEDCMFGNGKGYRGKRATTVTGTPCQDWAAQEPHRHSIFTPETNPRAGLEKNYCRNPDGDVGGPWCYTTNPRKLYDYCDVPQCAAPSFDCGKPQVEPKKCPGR
Plasminogen (Homo sapiens, UniProt P00747), sequence (P00747 581-810 limits assumed): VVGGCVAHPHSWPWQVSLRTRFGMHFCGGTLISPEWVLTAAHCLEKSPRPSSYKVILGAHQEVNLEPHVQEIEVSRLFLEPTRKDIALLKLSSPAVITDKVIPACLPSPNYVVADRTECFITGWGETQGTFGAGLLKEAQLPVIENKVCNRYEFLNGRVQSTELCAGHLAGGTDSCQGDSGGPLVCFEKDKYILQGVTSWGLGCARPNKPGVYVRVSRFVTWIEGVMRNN

## COC(=O)NC(Cc1ccc(NC(=N)N)cc1)P(=O)(Oc1ccccc1)Oc1ccccc1 (stereo not drawn)
[1]
  half-life: 6 h
[2]
  Activity: 3%
[3]
  half-life: 120 h
[4]
  Activity: 2%
[5]
  Activity: 9%
[6]
  IC50: 17 µM
[7]
  Activity: 3%
[8]
  Activity: 46%
[9]
  Activity: 30%
[10]
  Activity: 8%
[11]
  logD: 1.1
[12]
  Activity: 8%
[13]
  Activity: 27%
[14]
  Activity: 36%
[15]
  IC50: 25 µM
[16]
  Activity: 29%
[17]
  Activity: 61%
[18]
  half-life: > 336 h
[19]
  IC50: 15 µM
[20]
  Activity: 168.5 g
[21]
  IC50: 0.032 µM
[22]
  IC50: 42 µM
[23]
  Activity: 17%
[24]
  IC50: > 100 µM
[25]
  Activity: 3%
[26]
  Activity: 61%
[27]
  Activity: 17%
[28]
  IC50: 13 µM
[29]
  solubility at 2 h: > 200 µM
[30]
  Activity: 10%
[31]
  IC50: 0.0195 µM
[32]
  Activity: 3%
[33]
  Kapp: 62000 M⁻¹ s⁻¹
[34]
  half-life: > 336 h
[35]
  remaining at 3 h: 63%
[36]
  Activity: 169.5 g
[37]
  Activity: 11%
[38]
  Activity: 12%
